From ChEMBL document CHEMBL1938290, “Synthesis of 5-benzyl-2-phenylpyrazolo[1,5-a]pyrazin-4,6(5H,7H)-dione derivatives and discovery of an apoptosis inducer for H322 lung cancer cells” (Bioorg Med Chem Lett, 2012)
pIC50: −log10 of the molar value. Active and inactive are the calls of the source. No cut-off for these calls is given here.

How the values were obtained:
[1] = system: A549; test: Cytotoxicity against human A549 cells expressing wild type p53 at 40 uM after 48 hrs by SRB assay; type: functional, cell-based
Summary of the method: (§1)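 A549 (p53 wild-type) lung cancer cells exposed to compound at 20 or 40 µM for 24 or 48 h respectively. Growth/viability then measured by SRB staining with a spectrophotometric read-out, expressed as % of untreated control.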

[2] = system: A549; test: Cytotoxicity against human A549 cells expressing wild type p53 at 20 uM after 24 hrs by SRB assay; type: functional, cell-based; summary of the method: as §1
[3] = (§2) Cytotoxicity against human NCI-H322 cells expressing p53 mutant after 24 hrs by SRB assay; type: functional, cell-based; conditions: NCI-H322, 24 h
Summary of the method: (§3)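 H322 cells exposed to 10, 20, 30 or 40 µM, alongside untreated control, for 24 h. SRB viability read by spectrophotometer. Mean ± SE, n = 3. IC50 taken from the dose–response at 24 h.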

[4] = system: NCI-H322; test: as §2; type: functional, cell-based; summary of the method: as §3
[5] = system: NCI-H322; test: Induction of apoptosis in human NCI-H322 cells assessed as chromatin condensation at 10 to 40 uM after 24 hrs by Hoechst 33258 staining-based fluorescent microscopy; type: functional, cell-based
Summary of the method: (§4)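 H322 cells cultured 24 h with compound or vehicle (0.1% DMSO), then stained with Hoechst 33258. Viewed by fluorescence microscopy at 400×, scoring condensed chromatin and nuclear granulation (blue fluorescence). Apoptotic cell ratio expressed vs control as mean ± SE, n = 3.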

[6] = system: NCI-H322; test: Induction of apoptosis in human NCI-H322 cells assessed as nuclear granulation at 10 to 40 uM after 24 hrs by Hoechst 33258 staining-based fluorescent microscopy; type: functional, cell-based; summary of the method: as §4
[7] = system: HUVEC; test: Cytotoxicity against HUVEC up to 40 uM by SRB assay; type: cell-based; conditions: human
[8] = Solubility of the compound; type: physicochemical
[9] = system: NCI-H322; test: Cytotoxicity against human NCI-H322 cells expressing p53 mutant at 20 uM after 24 hrs by SRB assay; type: functional, cell-based
Summary of the method: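 H322 (p53-mutant) cells treated at 20 µM or left untreated for 24 h. Viability measured by SRB assay and given as % of untreated control. Mean ± SE, n = 3, significance P < 0.05 vs control.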

| SMILES | Activity [1] | Activity [2] | also measured |
| --- | --- | --- | --- |
| O=C1Cn2nc(-c3ccc(Cl)cc3)cc2C(=O)N1CCc1ccc(F)cc1 | inactive | inactive |  |
| COc1ccc(-c2cc3n(n2)CC(=O)N(CCc2ccc(F)cc2)C3=O)cc1 | inactive | inactive |  |
| O=C1Cn2nc(-c3ccccc3)cc2C(=O)N1Cc1ccccc1 | inactive | inactive |  |
| O=C1Cn2nc(-c3ccc(Cl)cc3)cc2C(=O)N1CCc1ccccc1 | inactive | inactive |  |
| O=C1Cn2nc(-c3ccc(Cl)cc3)cc2C(=O)N1Cc1ccccc1 | inactive | inactive |  |
| COc1ccc(-c2cc3n(n2)CC(=O)N(CCc2ccccc2)C3=O)cc1 | inactive | inactive | pIC50 [3]: 4.55; Activity [4]: Dose-dependent effect; Activity [5]: Active; Activity [6]: Active; Activity [7]: Non-toxic |
| COc1ccc(-c2cc3n(n2)CC(=O)N(Cc2ccccc2)C3=O)cc1 | inactive | inactive | solubility [8]: Insoluble; Activity [9]: Active |
| O=C1Cn2nc(-c3ccccc3)cc2C(=O)N1CCc1ccccc1 | inactive | inactive |  |
| COc1cccc(CCN2C(=O)Cn3nc(-c4ccccc4)cc3C2=O)c1 | inactive | inactive |  |
| COc1cccc(CCN2C(=O)Cn3nc(-c4ccc(Cl)cc4)cc3C2=O)c1 | inactive | inactive |  |
| O=C1Cn2nc(-c3ccccc3)cc2C(=O)N1CCc1ccc(F)cc1 | inactive | inactive |  |
| COc1ccc(-c2cc3n(n2)CC(=O)N(CCc2cccc(OC)c2)C3=O)cc1 | inactive | inactive |  |
